Source: ChEMBL document CHEMBL5661979, “Pharmacological inhibition of BMK1 suppresses tumor growth through promyelocytic leukemia protein” (Cancer Cell, 2010)

Tests used:
[1] = target: SRSF protein kinase 1 (Homo sapiens, UniProt Q96SB4); assay: Inhibition of SRPK1 in human HeLa cells lysate at 10 uM pre incubated for 15 mins followed by ATP acyl phosphate probe addition and measured after 10 mins by LC-MS/MS analysis relative to control; assay type: subcellular; details: time 25.0 min
[2] = Inhibition of KHS1/2 in human HeLa cells lysate at 10 uM pre incubated for 15 mins followed by ATP acyl phosphate probe addition and measured after 10 mins by LC-MS/MS analysis relative to control; details: 25 min, condition cancer
[3] = Oral bioavailability in Sprague-Dawley rat at 2 mg/kg measured up to 8 hrs by LC-MS/MS analysis; assay type: ADME, organism-based; details: in vivo
[4] = target: Dual specificity mitogen-activated protein kinase kinase 4 (Homo sapiens, UniProt P45985); assay: Inhibition of MAP2K4 in human HeLa cells lysate pre incubated for 15 mins followed by ATP acyl phosphate probe addition and measured after 10 mins by LC-MS/MS analysis; assay type: subcellular
[5] = target: T1, Phosphorylase b kinase gamma catalytic chain, liver/testis isoform (Homo sapiens) (UniProt P15735); assay: Inhibition of PHKg2 in human HeLa cells lysate at 2 uM pre incubated for 15 mins followed by ATP acyl phosphate probe addition and measured after 10 mins by LC-MS/MS analysis relative to control; assay type: subcellular; details: time 25.0 min
T1 sequence (whole entry): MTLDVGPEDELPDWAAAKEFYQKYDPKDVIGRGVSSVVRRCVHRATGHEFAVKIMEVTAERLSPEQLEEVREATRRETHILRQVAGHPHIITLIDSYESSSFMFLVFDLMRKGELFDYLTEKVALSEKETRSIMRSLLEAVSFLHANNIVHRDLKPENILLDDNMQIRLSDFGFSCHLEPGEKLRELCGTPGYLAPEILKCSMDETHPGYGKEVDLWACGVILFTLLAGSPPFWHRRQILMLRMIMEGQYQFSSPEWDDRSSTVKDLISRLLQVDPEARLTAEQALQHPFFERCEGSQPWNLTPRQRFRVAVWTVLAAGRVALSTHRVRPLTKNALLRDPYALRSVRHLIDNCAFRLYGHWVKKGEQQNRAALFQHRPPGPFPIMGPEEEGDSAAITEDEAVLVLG

[6] = target: Serine/threonine-protein kinase/endoribonuclease IRE1 (Homo sapiens, UniProt O75460); assay: Inhibition of IRE1 in human HeLa cells lysate at 10 uM pre incubated for 15 mins followed by ADP acyl phosphate probe addition and measured after 10 mins by LC-MS/MS analysis relative to control; assay type: subcellular; details: time 25.0 min
[7] = target: Serine/threonine-protein kinase 16 (Homo sapiens, UniProt O75716); assay: Inhibition of MPSK1 in human HeLa cells lysate pre incubated for 15 mins followed by ATP acyl phosphate probe addition and measured after 10 mins by LC-MS/MS analysis; assay type: subcellular
[8] = target: Tyrosine-protein kinase CSK (Homo sapiens, UniProt P41240); assay: Inhibition of CSK in human HeLa cells lysate at 10 uM pre incubated for 15 mins followed by ATP acyl phosphate probe addition and measured after 10 mins by LC-MS/MS analysis relative to control; assay type: subcellular; details: time 25.0 min
[9] = target: Mitogen-activated protein kinase 3 (Homo sapiens, UniProt P27361); assay: Inhibition of ERK1 in human HeLa cells lysate pre incubated for 15 mins followed by ATP acyl phosphate probe addition and measured after 10 mins by LC-MS/MS analysis; assay type: subcellular
[10] = target: Serine/threonine-protein kinase ULK2 (Homo sapiens, UniProt Q8IYT8); assay: Inhibition of ULK2 in human HeLa cells lysate pre incubated for 15 mins followed by ADP acyl phosphate probe addition and measured after 10 mins by LC-MS/MS analysis; assay type: subcellular
[11] = Inhibition of PKD1/2 in human HeLa cells lysate at 10 uM pre incubated for 15 mins followed by ATP acyl phosphate probe addition and measured after 10 mins by LC-MS/MS analysis relative to control; details: 25 min, condition cancer
[12] = target: Serine/threonine-protein kinase WNK1 (Homo sapiens, UniProt Q9H4A3); assay: Inhibition of Wnk1 in human HeLa cells lysate at 50 uM pre incubated for 15 mins followed by ATP acyl phosphate probe addition and measured after 10 mins by LC-MS/MS analysis relative to control; assay type: subcellular; details: time 25.0 min
[13] = target: Ribosomal protein S6 kinase beta-2 (Homo sapiens, UniProt Q9UBS0); assay: Inhibition of P70S6KB in human HeLa cells lysate at 2 uM pre incubated for 15 mins followed by ATP acyl phosphate probe addition and measured after 10 mins by LC-MS/MS analysis relative to control; assay type: subcellular; details: time 25.0 min
[14] = target: Cyclin-dependent kinase 11B (Homo sapiens, UniProt P21127); assay: Inhibition of PITSLRE in human HeLa cells lysate pre incubated for 15 mins followed by ATP acyl phosphate probe addition and measured after 10 mins by LC-MS/MS analysis; assay type: subcellular
[15] = target: Acylglycerol kinase, mitochondrial (Homo sapiens, UniProt Q53H12); assay: Inhibition of AGK in human HeLa cells lysate pre incubated for 15 mins followed by ATP acyl phosphate probe addition and measured after 10 mins by LC-MS/MS analysis; assay type: subcellular
Procedure, shortened: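 HeLa cell lysates (5 mg/mL total protein) were preincubated with inhibitor at 0, 0.8, 2, 10 or 50 μM for 15 min. ATP or ADP acylphosphate probe was then added (5 μM final) for 10 min, and reactions were stopped with urea. Up to four fragment ions per kinase probe-peptide were quantified by targeted MS. % inhibition was taken relative to untreated lysate. Run in duplicate.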

[16] = target: T2, Phosphatidylinositol 5-phosphate 4-kinase type-2 alpha (Homo sapiens) (UniProt P48426); assay: Inhibition of PIP5K2A LIP1 site in human HeLa cells lysate at 2 uM pre incubated for 15 mins followed by ADP acyl phosphate probe addition and measured after 10 mins by LC-MS/MS analysis relative to control; assay type: subcellular; details: time 25.0 min
T2 sequence (whole entry): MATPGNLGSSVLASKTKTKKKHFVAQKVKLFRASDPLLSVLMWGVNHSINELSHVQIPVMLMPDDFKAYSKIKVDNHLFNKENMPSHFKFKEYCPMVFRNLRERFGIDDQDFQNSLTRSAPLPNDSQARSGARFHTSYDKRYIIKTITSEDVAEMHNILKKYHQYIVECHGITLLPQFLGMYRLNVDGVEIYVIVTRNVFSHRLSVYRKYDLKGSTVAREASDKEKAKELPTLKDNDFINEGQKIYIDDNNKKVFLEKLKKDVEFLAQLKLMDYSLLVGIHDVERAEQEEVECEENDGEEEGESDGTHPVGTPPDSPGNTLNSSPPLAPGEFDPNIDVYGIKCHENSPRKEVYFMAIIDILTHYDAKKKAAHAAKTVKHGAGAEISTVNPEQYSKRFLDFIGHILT

[17] = Inhibition of MSK1/2 in human HeLa cells lysate pre incubated for 15 mins followed by ATP acyl phosphate probe addition and measured after 10 mins by LC-MS/MS analysis; assay type: subcellular
[18] = target: T2, Phosphatidylinositol 5-phosphate 4-kinase type-2 alpha (Homo sapiens); assay: Inhibition of PIP5K2A LIP site in human HeLa cells lysate at 10 uM pre incubated for 15 mins followed by ADP acyl phosphate probe addition and measured after 10 mins by LC-MS/MS analysis relative to control; assay type: subcellular; details: time 25.0 min
[19] = Inhibition of MAP3K2/3 in human HeLa cells lysate at 2 uM pre incubated for 15 mins followed by ATP acyl phosphate probe addition and measured after 10 mins by LC-MS/MS analysis relative to control; details: 25 min, condition cancer

Serine/threonine-protein kinase WNK1, sequence (Q9H4A3 whole entry, looked up): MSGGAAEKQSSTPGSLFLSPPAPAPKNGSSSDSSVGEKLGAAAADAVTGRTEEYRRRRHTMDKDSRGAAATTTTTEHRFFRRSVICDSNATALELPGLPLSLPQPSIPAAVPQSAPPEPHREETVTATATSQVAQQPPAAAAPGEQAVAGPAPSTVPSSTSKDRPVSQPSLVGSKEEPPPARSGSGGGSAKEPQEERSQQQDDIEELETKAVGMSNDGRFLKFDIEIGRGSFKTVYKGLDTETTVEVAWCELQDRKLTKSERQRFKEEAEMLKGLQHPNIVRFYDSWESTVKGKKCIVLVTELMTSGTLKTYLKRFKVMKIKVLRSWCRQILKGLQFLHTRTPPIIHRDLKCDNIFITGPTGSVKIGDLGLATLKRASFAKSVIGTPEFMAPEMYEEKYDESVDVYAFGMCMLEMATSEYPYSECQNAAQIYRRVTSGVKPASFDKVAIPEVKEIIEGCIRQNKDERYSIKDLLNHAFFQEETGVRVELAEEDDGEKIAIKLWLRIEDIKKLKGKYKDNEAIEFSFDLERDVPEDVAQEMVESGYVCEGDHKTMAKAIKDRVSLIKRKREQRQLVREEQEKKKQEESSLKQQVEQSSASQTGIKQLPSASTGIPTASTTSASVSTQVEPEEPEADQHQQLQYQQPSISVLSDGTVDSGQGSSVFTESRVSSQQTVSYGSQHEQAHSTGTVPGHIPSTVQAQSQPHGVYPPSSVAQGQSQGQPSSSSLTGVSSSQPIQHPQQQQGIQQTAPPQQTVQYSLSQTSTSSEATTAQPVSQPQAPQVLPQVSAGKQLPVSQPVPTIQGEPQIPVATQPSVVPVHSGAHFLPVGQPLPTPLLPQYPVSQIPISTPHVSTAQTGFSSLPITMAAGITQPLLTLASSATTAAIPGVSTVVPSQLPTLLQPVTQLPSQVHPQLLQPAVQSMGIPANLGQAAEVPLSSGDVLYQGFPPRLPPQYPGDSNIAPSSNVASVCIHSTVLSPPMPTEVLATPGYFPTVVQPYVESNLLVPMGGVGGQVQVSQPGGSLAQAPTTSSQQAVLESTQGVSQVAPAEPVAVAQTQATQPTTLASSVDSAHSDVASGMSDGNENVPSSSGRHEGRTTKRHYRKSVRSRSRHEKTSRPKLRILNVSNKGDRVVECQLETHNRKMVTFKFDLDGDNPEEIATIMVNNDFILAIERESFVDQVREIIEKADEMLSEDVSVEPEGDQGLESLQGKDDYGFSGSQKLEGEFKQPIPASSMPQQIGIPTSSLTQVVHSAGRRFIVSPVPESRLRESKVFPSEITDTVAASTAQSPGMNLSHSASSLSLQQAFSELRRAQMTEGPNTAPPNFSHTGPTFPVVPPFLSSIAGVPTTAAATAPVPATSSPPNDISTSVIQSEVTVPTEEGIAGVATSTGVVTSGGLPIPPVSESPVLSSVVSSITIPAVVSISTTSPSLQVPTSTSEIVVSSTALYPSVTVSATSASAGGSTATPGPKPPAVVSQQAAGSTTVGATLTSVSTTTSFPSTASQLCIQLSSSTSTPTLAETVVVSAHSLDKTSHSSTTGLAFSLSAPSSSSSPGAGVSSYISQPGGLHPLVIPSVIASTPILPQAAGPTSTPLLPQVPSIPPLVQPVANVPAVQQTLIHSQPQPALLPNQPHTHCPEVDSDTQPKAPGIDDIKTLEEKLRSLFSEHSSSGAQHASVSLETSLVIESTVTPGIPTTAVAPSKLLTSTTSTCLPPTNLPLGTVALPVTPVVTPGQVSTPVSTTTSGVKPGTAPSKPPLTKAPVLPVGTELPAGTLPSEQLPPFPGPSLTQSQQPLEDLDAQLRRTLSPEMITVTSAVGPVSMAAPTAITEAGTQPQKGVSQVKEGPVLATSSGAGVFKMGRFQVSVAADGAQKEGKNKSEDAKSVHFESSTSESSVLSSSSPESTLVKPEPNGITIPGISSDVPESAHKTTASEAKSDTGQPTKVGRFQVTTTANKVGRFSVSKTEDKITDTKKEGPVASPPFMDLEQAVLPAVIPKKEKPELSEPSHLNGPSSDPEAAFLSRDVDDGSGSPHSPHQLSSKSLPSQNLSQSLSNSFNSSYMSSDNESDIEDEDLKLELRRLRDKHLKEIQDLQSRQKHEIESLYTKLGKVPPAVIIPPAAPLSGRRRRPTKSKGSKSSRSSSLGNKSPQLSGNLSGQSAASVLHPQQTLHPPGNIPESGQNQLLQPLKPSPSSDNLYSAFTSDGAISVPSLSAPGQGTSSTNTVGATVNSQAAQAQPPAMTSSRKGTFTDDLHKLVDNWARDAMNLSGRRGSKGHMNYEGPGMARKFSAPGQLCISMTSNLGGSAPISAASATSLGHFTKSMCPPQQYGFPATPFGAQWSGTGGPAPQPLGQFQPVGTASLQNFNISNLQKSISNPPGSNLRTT
Acylglycerol kinase, mitochondrial, sequence (Q53H12 whole entry, the tested form may be a part): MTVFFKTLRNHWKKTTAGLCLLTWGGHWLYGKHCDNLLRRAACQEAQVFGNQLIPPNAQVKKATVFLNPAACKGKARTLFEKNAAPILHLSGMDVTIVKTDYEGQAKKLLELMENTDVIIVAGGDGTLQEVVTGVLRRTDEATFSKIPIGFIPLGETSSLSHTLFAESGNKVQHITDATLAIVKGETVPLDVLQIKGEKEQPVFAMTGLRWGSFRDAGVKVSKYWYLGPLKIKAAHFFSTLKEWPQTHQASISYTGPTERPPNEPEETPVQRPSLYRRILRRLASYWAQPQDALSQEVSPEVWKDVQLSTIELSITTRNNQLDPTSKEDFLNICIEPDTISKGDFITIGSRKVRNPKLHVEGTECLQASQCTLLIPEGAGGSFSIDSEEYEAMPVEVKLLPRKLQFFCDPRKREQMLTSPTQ
Serine/threonine-protein kinase 16, sequence (O75716 whole entry): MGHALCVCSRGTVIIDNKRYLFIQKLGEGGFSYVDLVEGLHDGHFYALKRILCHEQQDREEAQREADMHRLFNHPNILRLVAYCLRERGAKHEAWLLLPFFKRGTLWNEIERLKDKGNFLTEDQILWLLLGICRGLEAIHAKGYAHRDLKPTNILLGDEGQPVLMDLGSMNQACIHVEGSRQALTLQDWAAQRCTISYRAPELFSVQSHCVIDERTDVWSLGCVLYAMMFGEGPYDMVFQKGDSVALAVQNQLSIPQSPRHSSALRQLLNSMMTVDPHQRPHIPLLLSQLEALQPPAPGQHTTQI
Serine/threonine-protein kinase/endoribonuclease IRE1, sequence (O75460 19-977 limits assumed): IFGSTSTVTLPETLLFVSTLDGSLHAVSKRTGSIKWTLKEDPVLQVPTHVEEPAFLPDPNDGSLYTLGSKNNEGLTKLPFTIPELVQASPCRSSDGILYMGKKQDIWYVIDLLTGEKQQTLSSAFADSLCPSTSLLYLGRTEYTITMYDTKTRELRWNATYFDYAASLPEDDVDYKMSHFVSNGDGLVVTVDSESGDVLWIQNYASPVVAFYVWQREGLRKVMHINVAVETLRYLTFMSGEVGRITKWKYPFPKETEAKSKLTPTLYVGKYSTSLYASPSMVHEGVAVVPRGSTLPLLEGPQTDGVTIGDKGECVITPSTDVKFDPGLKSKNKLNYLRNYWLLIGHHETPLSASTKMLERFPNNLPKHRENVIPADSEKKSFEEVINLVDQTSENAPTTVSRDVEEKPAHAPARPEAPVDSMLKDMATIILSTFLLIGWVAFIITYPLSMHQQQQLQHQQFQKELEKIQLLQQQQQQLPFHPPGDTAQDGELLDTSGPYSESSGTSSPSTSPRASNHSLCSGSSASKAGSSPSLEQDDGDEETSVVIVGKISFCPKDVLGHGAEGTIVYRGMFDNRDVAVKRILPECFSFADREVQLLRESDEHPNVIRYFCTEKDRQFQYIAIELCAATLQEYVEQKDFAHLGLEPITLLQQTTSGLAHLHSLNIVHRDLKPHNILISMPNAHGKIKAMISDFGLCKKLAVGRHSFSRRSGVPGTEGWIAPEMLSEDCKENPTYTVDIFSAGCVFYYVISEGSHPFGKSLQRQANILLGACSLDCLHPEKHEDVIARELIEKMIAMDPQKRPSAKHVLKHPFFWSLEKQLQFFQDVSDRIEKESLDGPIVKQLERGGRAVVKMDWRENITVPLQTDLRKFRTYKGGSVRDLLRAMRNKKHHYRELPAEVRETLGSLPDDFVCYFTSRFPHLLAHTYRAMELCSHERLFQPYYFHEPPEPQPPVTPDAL
Ribosomal protein S6 kinase beta-2, sequence (Q9UBS0 whole entry): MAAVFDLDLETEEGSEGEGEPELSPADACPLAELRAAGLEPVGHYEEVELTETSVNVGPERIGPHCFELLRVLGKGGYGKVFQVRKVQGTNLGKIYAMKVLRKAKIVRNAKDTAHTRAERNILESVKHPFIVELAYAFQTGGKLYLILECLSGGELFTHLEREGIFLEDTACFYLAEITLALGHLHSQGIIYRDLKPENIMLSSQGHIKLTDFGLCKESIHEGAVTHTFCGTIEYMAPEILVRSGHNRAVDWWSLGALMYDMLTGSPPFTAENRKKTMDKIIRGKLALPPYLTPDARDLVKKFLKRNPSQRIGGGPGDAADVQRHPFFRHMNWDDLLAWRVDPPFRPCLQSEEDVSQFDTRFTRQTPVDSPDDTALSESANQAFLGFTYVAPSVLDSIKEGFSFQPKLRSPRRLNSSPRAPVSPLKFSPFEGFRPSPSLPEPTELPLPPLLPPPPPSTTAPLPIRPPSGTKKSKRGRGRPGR
Dual specificity mitogen-activated protein kinase kinase 4, sequence (P45985 whole entry, canonical isoform): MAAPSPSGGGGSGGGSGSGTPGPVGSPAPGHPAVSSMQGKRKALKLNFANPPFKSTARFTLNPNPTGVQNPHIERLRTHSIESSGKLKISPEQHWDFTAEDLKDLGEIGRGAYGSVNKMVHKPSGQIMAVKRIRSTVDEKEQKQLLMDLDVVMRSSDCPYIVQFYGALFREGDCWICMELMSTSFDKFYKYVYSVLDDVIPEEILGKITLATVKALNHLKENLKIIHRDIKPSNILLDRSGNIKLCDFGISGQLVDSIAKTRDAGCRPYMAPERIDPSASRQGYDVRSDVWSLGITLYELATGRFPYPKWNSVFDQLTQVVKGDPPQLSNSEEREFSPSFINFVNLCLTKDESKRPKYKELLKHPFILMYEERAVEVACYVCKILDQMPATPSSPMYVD

CCOc1cc(N2CCC(O)CC2)ccc1Nc1ncc2c(n1)N(C)c1ccccc1C(=O)N2C
inhibition [1]: 1.3% | inhibition at 10 µM [2]: -11.1% | bioavailability [3]: 69% | IC50 [4]: > 50 µM | inhibition [5]: 3.7% | inhibition [6]: 15.6% | IC50 [7]: > 50 µM | inhibition [8]: -3.4% | IC50 [9]: > 50 µM | IC50 [10]: > 50 µM | inhibition at 10 µM [11]: -23% | inhibition [12]: -9.5% | inhibition [13]: 1.9% | IC50 [14]: > 50 µM | IC50 [15]: > 50 µM | inhibition [16]: 3.5% | IC50 [17]: > 50 µM | inhibition [18]: -2.5% | inhibition at 2 µM [19]: -2.1%
